# Most compounds without a hit are left out; they make up all but 2.5% or so of the library.
# TCR CD3 inh: inhibitors of human TCR-CD3 interaction, primary screen, biochemical, fluorescence, TAMRA-labeled TCR probe; AID 651800, 2012; 360,000 tested, 0.37% active; inhibition, % at 9.4 µM; in the data active = inhibition above about 19%;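 note: recombinant mutant TCR 2C K166C tagged with TAMRA read by polarization; 0% = receptor in buffer alone and 100% = receptor with positive control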
# SIAE primary: human SIAE inhibitors, primary screen, biochemical, fluorescence polarization, FP-Rh probe, 1536-well HTS | inhibition, % at 9.66 µM | SIAE FP-Rh probe binding | 370,000 tested, 0.69% active | AID 1053197, 2014;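 active = inhibition above a cutoff: mean of compounds within the control limits plus 3 SD of those, cut at about 17% in these data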;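 note: 0% = plate median of compound wells and 100% = probe without SIAE protein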
# Target sequence (Q9HAT2 whole entry, looked up): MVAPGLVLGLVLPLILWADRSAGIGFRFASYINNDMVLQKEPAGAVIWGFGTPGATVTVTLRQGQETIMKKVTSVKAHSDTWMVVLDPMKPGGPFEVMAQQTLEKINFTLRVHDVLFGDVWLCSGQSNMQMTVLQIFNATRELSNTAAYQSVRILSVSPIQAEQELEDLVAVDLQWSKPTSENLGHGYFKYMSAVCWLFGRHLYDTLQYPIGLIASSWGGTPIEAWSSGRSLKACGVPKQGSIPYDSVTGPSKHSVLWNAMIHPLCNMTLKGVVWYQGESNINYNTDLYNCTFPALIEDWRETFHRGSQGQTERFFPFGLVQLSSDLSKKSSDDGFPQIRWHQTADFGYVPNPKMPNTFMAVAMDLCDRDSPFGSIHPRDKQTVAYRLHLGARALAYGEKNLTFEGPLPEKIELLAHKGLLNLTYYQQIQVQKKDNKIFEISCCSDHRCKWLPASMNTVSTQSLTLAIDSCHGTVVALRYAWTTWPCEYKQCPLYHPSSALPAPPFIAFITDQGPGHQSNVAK
# HTRA1 inhibitor: HTRA1 serine protease inhibitors, primary screen, biochemical, fluorescence polarization, HTS; Q92743; recombinant HTRA1, FP-rhodamine activity-based probe; inhibition, % at 5.96 µM; 340,000 tested, 0.5% active; in the data active = inhibition above about 36%;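 note: 0% = enzyme with DMSO and 100% = wells lacking enzyme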
# rCAG RNA binder: binders of r(CAG) RNA repeats, primary screen, biochemical, fluorescence | r(CAG) RNA repeat, TO-PRO-1 dye displacement fluorescence | inhibition, % at 3 µM | 370,000 tested, 1.3% active;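 active = inhibition above the plate cutoff, the mean of all test compounds on that plate plus 3 SD, cut at about 35% in these data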;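 note: 0% = DMSO alone and 100% = 100 µM mitoxantrone as full dye displacement; higher means more dye released from RNA so lower well fluorescence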
# mABHD4 FP: ABHD4 inhibitors, primary screen, biochemical, fluorescence polarization, mouse; (Lyso)-N-acylphosphatidylethanolamine lipase (Mus musculus), Q8VD66; purified mABHD4, FP-Rh probe fluorescence polarization; inhibition, % at 8.92 µM; 370,000 tested, 0.54% active; AID 720543, 2013;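 active = inhibition exceeding the mean over every tested compound plus 3 SD, cut at about 30% in these data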;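 note: 0% = plate median of compound wells and 100% = S159A mutant with DMSO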
#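 Assay system: Wild-type mouse ABHD4 protein | Medium: HEPES pH 7.0 buffer, 150 mM NaCl, 0.01% Pluronic F-127 | Incubation: Enzyme–compound pre-incubation 45 min, then probe 60 min, both 25 °C | Technique: Fluorescence polarization with parallel and perpendicular emission, 525/598 nm | Evaluation: % inhibition of FP-Rh probe binding versus controls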
# rCAG binder conf: small molecules binding CAG repeat RNA – biochemical, fluorescence, confirmation. inhibition, % at 3 µM. 4,300 tested, 70% active. shares compounds with rCAG RNA binder. r(CAG) RNA repeat, TO-PRO-1 dye displacement fluorescence;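 active = inhibition above a per-plate cutoff, the mean inhibition of sample wells plus 3 SD, cut at about 35% in these data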;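 note: loss of TO-PRO-1 fluorescence as compound displaces dye from 1x1 AA loop RNA; 0% = DMSO only wells and 100% = 100 µM mitoxantrone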
# DNA CAG counter: displacement of TO-PRO-1 from CAG DNA duplex, counter-screen for rCAG RNA repeat binder project, biochemical, fluorescence, TO-PRO-1 dye, d(CAG) DNA oligo | shares compounds with rCAG RNA binder | d(CAG) DNA oligo TO-PRO-1 dye displacement | inhibition, % at 3 µM | 4,300 tested, 94% active;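 active = inhibition above its plate's cutoff, the mean test-well inhibition plus 3 SD, cut at about 4.8% in these data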;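 note: 0% = DNA dye mix with DMSO and 100% = 100 µM mitoxantrone; hits displace the dye from DNA and so lower well fluorescence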
# DNA CAG DR: inhibitors of DNA CAG/GTC TO-PRO-1 complex, dose response, counter-screen for rCAG RNA repeat binder project, biochemical, fluorescence, TO-PRO-1 dye; AID 686960, 2013; DNA CAG/GTC duplex TO-PRO-1 dye displacement fluorescence; 250 tested, 20% active; IC50, µM; shares compounds with rCAG RNA binder; in the data active = IC50 below about 10 µM
# Active calls of the source: *; i = inactive; x = not tested or not shown.
SMILES,TCR CD3 inh,SIAE primary,HTRA1 inhibitor,rCAG RNA binder,mABHD4 FP,rCAG binder conf,DNA CAG counter,others
CCCOc1ccc(-c2c(C(=O)N/N=C/c3ccc(C)o3)nnn2-c2nonc2N)cc1,-1.2,1.5,-10.5,11.4,-0.9,x,x,
CC1(C(=O)NS(=O)(=O)c2ccc(Cl)s2)CCN1C(=O)Cc1ccc(Cl)cc1Cl (centres undefined),2.0,-0.1,x,39.8*,-1.3,40.3*,11.2*,
CS(=O)(=O)c1ccc(NC(=O)c2cccc(-n3cnnn3)c2)cc1,-2.8,-2.1,-6.5,3.0,-3.1,x,x,
COC(=O)C[C@H](NC(=O)Cn1cnc2c(NCc3ccccc3)ncnc21)C(=O)OC,-2.3,11.7,4.4,-0.4,1.2,x,x,
O=[N+]([O-])c1ccc(-c2nc(Nc3ccc(O)cc3)c3ccccc3n2)cc1,-1.1,13.7,11.4,36.6*,5.1,21.4,10.3*,
CC1(C)Cc2ccccc2-c2nnc(SCC(=O)Nc3ccc4c(c3)OCO4)n21,4.5,-1.7,-11.8,-5.6,0.7,x,x,
O=S(=O)(Nc1nc2ccccc2nc1NCCN1CCOCC1)c1cccc(Cl)c1,-4.5,5.0,9.0,49.1*,4.4,52.5*,10.4*,DNA CAG DR=>29.9
O=S(=O)(Nc1ccon1)c1ccc(Br)s1,-2.6,-3.6,1.5,0.5,1.9,x,x,
Cc1ccc(C(C[N+](=O)[O-])c2c(-c3ccccc3O)[nH][nH]c2=O)cc1 (centres undefined),-8.5,-2.6,4.2,15.7,1.0,x,x,
COc1ccc(CC(=O)Nc2ccc(S(=O)(=O)Nc3cc(OC)nc(OC)n3)cc2)cc1,-2.3,-9.7,-4.0,20.1,5.1,x,x,
O=C(Nc1cccc(-c2nc3ccccc3o2)c1)c1cccnc1,0.6,-2.8,-24.9,0.3,-2.6,x,x,
CCCc1c(C(=O)Nc2ccc(OC)cc2)cnn1-c1ccccc1,2.4,1.9,-8.1,-5.7,-2.3,x,x,
O=C1CS(=O)(=O)N(Cc2ccccc2F)c2ccc(Br)cc21,-1.5,-13.1,-83.7,44.2*,-62.8,29.4,13.3*,
CC1CCc2c(sc(NC(=O)CSc3ncn[nH]3)c2C#N)C1 (centres undefined),-3.3,4.9,-9.9,5.1,-5.0,x,x,
COc1ccc(OCC(=O)Nc2cc(NC(=O)COc3ccc(OC)cc3)cc(C(=O)O)c2)cc1,-5.5,-6.8,-5.2,37.6*,-11.4,51.7*,16.7*,
CCOc1ccc(NC(=O)c2ccccc2NS(=O)(=O)c2ccc(F)cc2)c([N+](=O)[O-])c1,5.8,-3.0,-13.8,71.5*,-7.4,72.8*,35.6*,
O=C(Nc1cc(S(=O)(=O)N2CCOCC2)ccc1O)c1ccc2c(c1)S(=O)(=O)c1ccccc1C2=O,0.4,1.0,-2.9,42.5*,9.2,68.7*,30.7*,
COc1ccc(Br)cc1/C=c1\sc2nc(-c3ccco3)nn2c1=O,12.8,-11.5,-24.6,46.1*,-7.7,42.5*,20.6*,
CCCC[C@@H]1C=C(C(=O)O)[C@H](c2ccc(Cl)cc2)N1S(=O)(=O)c1ccc(C)cc1,-1.2,3.7,-11.4,58.4*,-1.0,54.3*,20.1*,
CCc1cccc(C)c1NC(=O)c1ccoc1C,7.6,0.4,-1.8,8.1,-0.8,x,x,
NNC(=S)NC1CC2CC1C1C=CCC21 (centres undefined),-6.7,1.7,-12.2,1.0,-5.0,x,x,
COc1cc(NS(=O)(=O)c2ccc(NC(=O)COc3ccc(C)cc3)cc2)nc(OC)n1,0.2,-7.1,-5.9,38.3*,-6.8,26.8,10.5*,
COc1ccccc1Cc1c(-c2ccc(Cl)cc2)nc2ccc(Br)cn12,-6.5,-0.6,x,41.7*,-7.2,15.9,6.8*,
Cc1cccc(C)c1NC(=O)CNC(=O)c1c(C)nn(C)c1Cl,1.2,-7.3,-1.1,-0.2,0.8,x,x,
Cc1ccc(/C=c2\sc3nc(-c4ccco4)nn3c2=O)o1,x,x,9.1,x,x,x,x,
SMILES,TCR CD3 inh,SIAE primary,HTRA1 inhibitor,rCAG RNA binder,mABHD4 FP,rCAG binder conf,DNA CAG counter,others
O=C(/C=C/c1ccco1)Nc1sc2c(c1C(=O)O)CCC2,2.8,-9.3,7.7,26.7,17.3,x,x,
CCN(c1cc(C)cc(C)c1)S(=O)(=O)c1nnc(NC(=O)c2ccco2)s1,-11.1,-2.2,-8.9,38.6*,-6.6,38.1*,10.5*,
CC1(OC(=O)C2CCCC2)C(=O)C=C2C=C(c3ccsc3)N(C3CC3)C=C2C1=O (centres undefined),-3.0,11.4,19.5,2.8,12.4,x,x,
COc1ccc(N(CC(=O)Nc2cc(Cl)ccc2OC)S(=O)(=O)c2c(C)[nH]c(=O)[nH]c2=O)cc1,2.0,-7.5,-3.1,49.0*,3.8,39.4*,13.3*,
CC1(C(=O)NS(=O)(=O)c2ccc(C#N)cc2)CCN1C(=O)CCc1ccc(Cl)cc1Cl (centres undefined),-1.1,-1.6,x,25.9,6.8,x,x,
CN(c1ccccc1C(=O)N1CCc2ccccc2C1)S(C)(=O)=O,-2.8,-1.4,0.1,3.5,-0.9,x,x,
O=[N+]([O-])c1c(-c2cn[nH]c2)n[nH]c1-c1cn[nH]c1,-1.7,-5.1,2.3,0.8,-0.3,x,x,
COc1cc([N+](=O)[O-])cc(/C=N/NC(=O)C(O)(c2ccccc2)c2ccccc2)c1O,-10.7,8.8,15.8,37.8*,9.1,33.6,13.2*,
O=[N+]([O-])c1cccc(-c2ccc(/C=N/NC(=S)Nc3cccc(F)c3)o2)c1,4.2,-4.5,21.9,39.1*,7.2,25.1,13.2*,

# Assay outcomes deposited in PubChem BioAssay by The Scripps Research Institute Molecular Screening Center.
